Experimental data published in the array DNA melting data of Ke et al. (doi:10.1101/2024.01.08.574731).

How the values were obtained:
[1] = melting temperature; fluorescence melt of hairpins on a sequencing array, two-state fit, raised by 9.35 °C to match UV melts; settings: sodium 0.088 M
Procedure, shortened: (§1)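 With Cy3 and quencher oligos annealed, library hairpins on a sequenced MiSeq flow cell were imaged for Cy3 fluorescence in 50 mM Na-HEPES pH 8.0, 25 mM NaCl, in 2.5 °C steps up to 60 °C. Melting temperature and folding enthalpy were derived from bootstrapped two-state fits of signals normalised to pre-quench Cy3 and to control constructs. Four replicates were combined by inverse variance, with fitted temperatures raised by 9.35 °C to match UV melts.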

[2] = folding enthalpy; higher = less favourable; fluorescence melt of hairpins on a sequencing array, two-state fit; settings: sodium 0.088 M
Procedure, shortened: as §1

Sequence | Tm [1] [°C] | folding enthalpy [2] [kcal/mol]
GAATGCGAAAGCAGGTTC ((((((....)))..))) | 30.4 | -8.65
GAATGCGAAAGCAGTTC ((((((....))).))) | 41.8 | -13.9
GAATGGGGAAACCCACTC ((.((((....)))).)) | 30 | -13.1
GAATGTGGAAACATGTTC (((..((....))..))) | 31.4 | -18.7
GAATTAGAAATAATTC ((((((....)))))) | 33.3 | -18.5
GAATTAGGAAACTAATTC (((((((....))))))) | 46.9 | -38.8
GAATTCCGAAAGGAGTTC (((.(((....))).))) | 49 | -33.6
GAATTGAAAAATTC (((((....))))) | 31.7 | -13.5
GAATTGCGAAAGCAGTTC (((.(((....))).))) | 51.5 | -30.3
GAATTGGAAACAATTC ((((((....)))))) | 47.3 | -35.6
GAATTGGGAAACCAACTC ((.((((....)))).)) | 26 | -10.9
GAATTGGGAAACTGATTC ((((..(....)..)))) | 25.6 | -13.2
GAATTTGGAAACAAGTTC (((.(((....))).))) | 33.8 | -28.8
GAATTTGGAAACGAATTC (((((.(....).))))) | 38.8 | -35.8
GACAAACCGAAAGGTGTC (((..(((....)))))) | 43.2 | -19.8
GACAAACGAAAGTTAGTC (((.(((....))).))) | 44.3 | -30.9
GACAAAGGAAACTTCGTC (((.(((....))).))) | 26.7 | -17
GACAAAGGAAACTTTGCC (.(((((....))))).) | 33.3 | -21.6
GACAACGAAAGTTAGTC ((((((....))).))) | 42.4 | -24.7
GACAACGAAAGTTCGGTC ((((((....)))..))) | 30.7 | -17.7
GACAACGAAAGTTCGTC ((((((....))).))) | 42.6 | -21
GACAACGAAAGTTGTC ((((((....)))))) | 67.9 | -24.8
GACAACGAAAGTTTAGTC ((((((....)))..))) | 30.4 | -16
